Assays:
HCT-8 = test: Cytotoxicity against human HCT8 cells by MTT assay; format: functional, cell-based
[1] = Inhibition of acetyltransferase activity of Mycobacterium tuberculosis H37Rv GlmU expressed in Escherichia coli BL21(DE3) using acetylcoA as substrate after 30 mins
Bel-7402 = test: Cytotoxicity against human Bel7402 cells by MTT assay; format: functional, cell-based
BGC-823 = test: Cytotoxicity against human BGC823 cells by MTT assay; format: functional, cell-based
A549 = test: Cytotoxicity against human A549 cells by MTT assay; format: functional, cell-based
[2] = Inhibition of baker's yeast alpha-glucosidase using p-nitrophenyl-alpha-D-glucopyranoside as substrate preincubated for 0.5 hrs followed by substrate addition measured for 0.5 hrs; set-up: species or system Saccharomyces cerevisiae
In short: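 Enzyme activity measured with p-NPG as substrate, acarbose run alongside as positive control; procedure follows a previously published protocol.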

A2780 = test: Cytotoxicity against human A2780 cells by MTT assay; format: functional, cell-based
[3] = Non-competitive inhibition of baker's yeast alpha-glucosidase using p-nitrophenyl alpha-D-glucopyranoside as substrate preincubated for 0.5 hrs followed by substrate addition measured for 0.5 hrs by Lineweaver-Burk plot analysis; set-up: species or system Saccharomyces cerevisiae

With `C=C[C@@]1(C)CC[C@]2(C)c3cc4c(c(C)c3CC[C@H]2C1)O[C@@H]1C2=C(C)C(=O)O[C@@]2(O4)[C@H](O)[C@H]2[C@]3(C)CCCC(C)(C)[C@H]3CC[C@@]12O` the IC50 (HCT-8) was over 100 µM, the IC50 [1] was 41.9 µM and the IC50 (Bel-7402) was over 100 µM. The IC50 (BGC-823) was over 100 µM, the IC50 (A549) was over 100 µM and the IC50 [2] was 50.4 µM. It also gave an IC50 (A2780) of over 100 µM.

For `C=C[C@@]1(C)CC[C@]2(C)c3cc(O[C@@]45OC(=O)C(C)=C4[C@H]4O[C@]46CC[C@@H]4C(C)(C)CCC[C@@]4(C)[C@@H]6[C@H]5O)c(O)c(C)c3CC[C@H]2C1`, the IC50 (HCT-8) was over 100 µM, the IC50 [1] was over 100 µM and the IC50 (Bel-7402) was over 100 µM. The Ki [3] was 10.8 µM, the IC50 (BGC-823) was over 100 µM and the IC50 (A549) was over 100 µM. The IC50 [2] was 7.94 µM and the IC50 (A2780) was over 100 µM.

Work on `C[C@H]1O[C@H](O[C@H]2[C@H](O)[C@@H](O)[C@@H](O[C@H]3[C@H](O)[C@@H](O)C(O)O[C@@H]3CO)O[C@@H]2CO)[C@H](O)[C@@H](O)[C@@H]1N[C@H]1C=C(CO)[C@@H](O)[C@H](O)[C@H]1O` (stereo partly specified) [ACARBOSE] yielded an IC50 [2] of 579 µM.
